In the M2OR odorant receptor database:

Tests used:
Settings in all cases: stereoisomer not certain
UniProt Q8VGZ2 = molecular target: T1, UniProt Q8VGZ2
T1 sequence (whole entry): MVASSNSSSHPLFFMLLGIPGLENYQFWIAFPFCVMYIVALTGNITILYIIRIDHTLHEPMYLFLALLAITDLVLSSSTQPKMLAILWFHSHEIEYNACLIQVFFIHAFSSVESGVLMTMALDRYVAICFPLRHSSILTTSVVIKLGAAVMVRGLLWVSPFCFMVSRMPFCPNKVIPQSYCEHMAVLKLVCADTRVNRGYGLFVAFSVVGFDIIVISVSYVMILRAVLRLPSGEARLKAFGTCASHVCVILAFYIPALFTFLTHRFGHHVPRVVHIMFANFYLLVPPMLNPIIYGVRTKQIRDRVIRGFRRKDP
In short: (§1)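 Whether a receptor–molecule pair is responsive (active) rests on the original authors' judgment that its measured signal was statistically different from baseline. Pairs without that judgment are non-responsive (inactive). Sources used varied assay methods, commonly transient luciferase assays in mammalian cell lines.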

UniProt Q8VGZ7 = molecular target: T2, UniProt Q8VGZ7
T2 sequence (whole entry): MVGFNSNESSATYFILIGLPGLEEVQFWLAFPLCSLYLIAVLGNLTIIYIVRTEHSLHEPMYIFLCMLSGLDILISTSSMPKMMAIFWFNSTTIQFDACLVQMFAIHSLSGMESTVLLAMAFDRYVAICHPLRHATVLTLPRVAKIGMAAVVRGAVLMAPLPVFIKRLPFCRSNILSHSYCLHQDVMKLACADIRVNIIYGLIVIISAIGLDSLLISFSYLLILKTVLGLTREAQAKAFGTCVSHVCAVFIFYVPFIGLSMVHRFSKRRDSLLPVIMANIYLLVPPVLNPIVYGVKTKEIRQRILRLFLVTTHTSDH
In short: as §1

UniProt Q8VH16 = molecular target: T3, UniProt Q8VH16
T3 sequence (whole entry): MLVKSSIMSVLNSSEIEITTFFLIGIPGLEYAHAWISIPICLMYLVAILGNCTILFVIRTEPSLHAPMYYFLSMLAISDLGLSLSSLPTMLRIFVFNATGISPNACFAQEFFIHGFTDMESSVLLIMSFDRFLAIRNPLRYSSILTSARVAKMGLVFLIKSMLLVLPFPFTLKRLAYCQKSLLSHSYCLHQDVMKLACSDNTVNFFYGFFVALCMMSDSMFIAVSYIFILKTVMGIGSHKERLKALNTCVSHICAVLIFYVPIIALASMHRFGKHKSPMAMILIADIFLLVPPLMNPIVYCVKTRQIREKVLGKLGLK
In short: as §1

UniProt Q8VH20 = molecular target: T4, UniProt Q8VH20
T4 sequence (whole entry): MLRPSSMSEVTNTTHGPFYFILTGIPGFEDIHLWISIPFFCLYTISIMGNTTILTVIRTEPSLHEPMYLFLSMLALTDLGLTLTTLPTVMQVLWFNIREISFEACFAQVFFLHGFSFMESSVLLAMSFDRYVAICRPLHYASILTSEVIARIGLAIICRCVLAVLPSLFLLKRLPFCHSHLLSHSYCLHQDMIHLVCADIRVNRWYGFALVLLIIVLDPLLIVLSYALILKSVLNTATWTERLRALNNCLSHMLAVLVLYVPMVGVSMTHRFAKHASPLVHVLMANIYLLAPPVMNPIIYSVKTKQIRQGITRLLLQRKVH
In short: as §1

UniProt Q8VH21 = molecular target: T5, UniProt Q8VH21
T5 sequence (whole entry): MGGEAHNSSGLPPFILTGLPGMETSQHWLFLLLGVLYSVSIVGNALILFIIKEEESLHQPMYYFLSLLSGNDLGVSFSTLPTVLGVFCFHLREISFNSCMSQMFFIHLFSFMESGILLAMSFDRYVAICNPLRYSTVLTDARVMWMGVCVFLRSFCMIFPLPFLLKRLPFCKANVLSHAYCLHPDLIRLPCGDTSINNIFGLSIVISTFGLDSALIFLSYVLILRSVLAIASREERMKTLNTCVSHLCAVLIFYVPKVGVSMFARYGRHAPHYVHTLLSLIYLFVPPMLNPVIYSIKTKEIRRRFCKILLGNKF
In short: as §1

UniProt Q920P1 = molecular target: T6, UniProt Q920P1
T6 sequence (whole entry): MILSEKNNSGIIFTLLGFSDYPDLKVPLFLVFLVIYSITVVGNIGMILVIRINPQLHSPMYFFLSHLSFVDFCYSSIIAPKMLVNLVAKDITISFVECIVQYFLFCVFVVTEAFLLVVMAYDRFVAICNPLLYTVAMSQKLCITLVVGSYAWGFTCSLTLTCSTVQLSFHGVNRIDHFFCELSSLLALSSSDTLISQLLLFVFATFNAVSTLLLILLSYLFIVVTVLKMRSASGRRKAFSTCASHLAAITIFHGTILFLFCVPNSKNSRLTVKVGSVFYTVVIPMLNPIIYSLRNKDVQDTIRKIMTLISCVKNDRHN
In short: as §1
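Further: active if original authors judged signal statistically different from baseline.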

Structure (SMILES)	odorant receptor agonist call (UniProt Q8VGZ2)	odorant receptor agonist call (UniProt Q8VGZ7)	odorant receptor agonist call (UniProt Q8VH16)	odorant receptor agonist call (UniProt Q8VH20)	odorant receptor agonist call (UniProt Q8VH21)	odorant receptor agonist call (UniProt Q920P1)
CCSSCC	inactive	inactive	inactive	inactive	inactive	
C=CC(=C)CCC=C(C)C	inactive	inactive	inactive	inactive	inactive	
O=C(O)C1CCC1	inactive	inactive	inactive	inactive	active	
CCCCCCC(C=O)=Cc1ccccc1	inactive	inactive	inactive	inactive	inactive	
COc1ccccc1	inactive	inactive	inactive	inactive	inactive	
CC=Cc1ccc(OC)cc1	inactive	inactive	inactive	inactive	inactive	
CCC(C)O (configuration not stated)	inactive	inactive	inactive	inactive	inactive	
CC(=O)OCCc1ccccc1	inactive	inactive	inactive	inactive	inactive	
CCC=CCCC=CC=O	inactive	inactive	inactive	inactive	inactive	
OCCCCCCCCCO	inactive	inactive	inactive	inactive	inactive	
CCCCCC(=Cc1ccccc1)C(OC)OC	inactive	inactive	inactive	inactive	inactive	
C=C(C)C1CC=C(C)CC1 (configuration not stated)	inactive	inactive	inactive	inactive	inactive	
CCCCCC(C)O (configuration not stated)	inactive	inactive	inactive	inactive	inactive	
CC(=O)C1(C)CC2=C(CCCC2(C)C)CC1C (configuration not stated)	inactive	inactive	inactive	inactive	inactive	
CCCO	inactive	inactive	inactive	inactive	inactive	
CCCCCCCOC(=O)C(C)C	inactive	inactive	inactive	inactive	inactive	
Cc1c(C)c(C)c(C=O)c(C)c1C	inactive	inactive	inactive	inactive	inactive	
CC(C)=CCCC(C)=CCOC(=O)C(C)C	inactive	inactive	inactive	inactive	inactive	
CC(C)=C1CCC(C)CC1=O (configuration not stated)	inactive	inactive	inactive	inactive	inactive	

Structure (SMILES)	odorant receptor agonist call (UniProt Q8VGZ2)	odorant receptor agonist call (UniProt Q8VGZ7)	odorant receptor agonist call (UniProt Q8VH16)	odorant receptor agonist call (UniProt Q8VH20)	odorant receptor agonist call (UniProt Q8VH21)	odorant receptor agonist call (UniProt Q920P1)
CCc1ncc(C)nc1CC	inactive	inactive	inactive	inactive	inactive	
C=CC(=O)CCCCC	inactive	inactive	inactive	inactive	inactive	
CC=CC(=O)C1=C(C)CCCC1(C)C	inactive	inactive	inactive	inactive	inactive	
CC1CCC(C(C)C)C(=O)C1 (configuration not stated)	inactive	inactive	inactive	inactive	inactive	
CCCC=O	inactive	inactive	inactive	inactive	inactive	
CC(=O)OCc1ccc2c(c1)OCO2	inactive	inactive	inactive	inactive	inactive	
CCOC(=O)C(C)CC (configuration not stated)	inactive	inactive	inactive	inactive	inactive	
OCC=Cc1ccccc1	inactive	inactive	inactive	inactive	inactive	
Cc1ccc2c(c1)OCC(=O)CO2	inactive	inactive	inactive	inactive	inactive	
C=C1C2CCC(C2)C1(C)C (configuration not stated)	inactive	inactive	inactive	inactive	inactive	
CC(C=O)Cc1ccc(C(C)(C)C)cc1 (configuration not stated)						inactive
CCc1ccc(O)cc1	inactive	inactive	inactive	inactive	inactive	
CC1CC=CCCCCCCCCCC(=O)C1 (configuration not stated)	inactive	inactive	inactive	inactive	inactive	
C=C(CC)CCCC(C)(C)O	inactive	inactive	inactive	inactive	inactive	
CCCCCCCCCCCO	inactive	inactive	inactive	inactive	inactive	
CCN(CC)CC	inactive	inactive	inactive	inactive	inactive	
CCCCCCCCCC=CC=O	inactive	inactive	inactive	inactive	inactive	
C=CC(C)=CCC=C(C)CCC=C(C)C	inactive	inactive	inactive	inactive	inactive	
C=CCc1ccc(OCC)c(OC)c1						inactive
